According to ChEMBL document CHEMBL4715736, “Identification of anticancer agents based on the thieno[2,3-b]pyridine and 1H-pyrazole molecular scaffolds” (2016):

Key:
Assay type in all cases: functional
HOP-92 = test: Growth inhibition of human HOP-92 cells assessed as cell growth at 0.01 uM incubated for 48 hrs by sulforhodamine B assay relative to control; conditions: read-out: Activity
NCI-H226 [1] = test: Growth inhibition of human NCI-H226 cells assessed as cell growth at 0.01 uM incubated for 48 hrs by sulforhodamine B assay relative to control; conditions: read-out: Activity
HCT-15 [2] = test: Growth inhibition of human HCT-15 cells assessed as cell growth at 0.01 uM incubated for 48 hrs by sulforhodamine B assay relative to control; conditions: read-out: Activity
SNB-19 [3] = test: Growth inhibition of human SNB-19 cells assessed as cell growth at 0.01 uM incubated for 48 hrs by sulforhodamine B assay relative to control; conditions: read-out: Activity
U-251 = test: Growth inhibition of human U-251 cells assessed as cell growth at 0.01 uM incubated for 48 hrs by sulforhodamine B assay relative to control; conditions: read-out: Activity
SK-MEL-5 [4] = test: Growth inhibition of human SK-MEL-5 cells assessed as cell growth at 0.01 uM incubated for 48 hrs by sulforhodamine B assay relative to control; conditions: read-out: Activity
NCI/ADR-RES = test: Growth inhibition of human NCI/ADR-RES cells assessed as cell growth at 0.01 uM incubated for 48 hrs by sulforhodamine B assay relative to control; conditions: read-out: Activity
SK-OV-3 [5] = test: Growth inhibition of human SK-OV-3 cells assessed as cell growth at 0.01 uM incubated for 48 hrs by sulforhodamine B assay relative to control; conditions: read-out: Activity
A549 = test: Growth inhibition of human A549/ATCC cells assessed as cell growth at 0.1 uM incubated for 48 hrs by sulforhodamine B assay relative to control; conditions: read-out: Activity
In short: (§1)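 NCI Developmental Therapeutics Program NCI60 panel. Compounds that were active in the 10 µM one-dose screen went on to dose–response testing. Growth at each concentration is expressed relative to untreated control (100%). GI50 (concentration giving 50% of maximal inhibition of proliferation) and TGI (concentration giving total growth inhibition) were derived from the curves.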

IGROV-1 = test: Growth inhibition of human IGROV-1 cells assessed as cell growth at 0.1 uM incubated for 48 hrs by sulforhodamine B assay relative to control; conditions: read-out: Activity
OVCAR-3 = test: Growth inhibition of human OVCAR-3 cells assessed as cell growth at 0.1 uM incubated for 48 hrs by sulforhodamine B assay relative to control; conditions: read-out: Activity
A498 = test: Growth inhibition of human A498 cells assessed as cell growth at 0.1 uM incubated for 48 hrs by sulforhodamine B assay relative to control; conditions: read-out: Activity; in short: as §1
NCI-H226 [6] = test: Growth inhibition of human NCI-H226 cells assessed as cell growth at 1 uM incubated for 48 hrs by sulforhodamine B assay relative to control; conditions: read-out: Activity
NCI-H322M = test: Growth inhibition of human NCI-H322M cells assessed as cell growth at 1 uM incubated for 48 hrs by sulforhodamine B assay relative to control; conditions: read-out: Activity
NCI-H522 = test: Growth inhibition of human NCI-H522 cells assessed as cell growth at 1 uM incubated for 48 hrs by sulforhodamine B assay relative to control; conditions: read-out: Activity
HCT-15 [7] = test: Growth inhibition of human HCT-15 cells assessed as cell growth at 1 uM incubated for 48 hrs by sulforhodamine B assay relative to control; conditions: read-out: Activity
SK-MEL-28 = test: Growth inhibition of human SK-MEL-28 cells assessed as cell growth at 1 uM incubated for 48 hrs by sulforhodamine B assay relative to control; conditions: read-out: Activity
SK-MEL-5 [8] = test: Growth inhibition of human SK-MEL-5 cells assessed as cell growth at 1 uM incubated for 48 hrs by sulforhodamine B assay relative to control; conditions: read-out: Activity
SK-OV-3 [9] = test: Growth inhibition of human SK-OV-3 cells assessed as cell growth at 1 uM incubated for 48 hrs by sulforhodamine B assay relative to control; conditions: read-out: Activity
786-0 = test: Growth inhibition of human 786-0 cells assessed as cell growth at 1 uM incubated for 48 hrs by sulforhodamine B assay relative to control; conditions: read-out: Activity; in short: as §1
CAKI-1 = test: Growth inhibition of human CAKI-1 cells assessed as cell growth at 1 uM incubated for 48 hrs by sulforhodamine B assay relative to control; conditions: read-out: Activity; in short: as §1
UO-31 = test: Growth inhibition of human UO-31 cells assessed as cell growth at 1 uM incubated for 48 hrs by sulforhodamine B assay relative to control; conditions: read-out: Activity
T47D [10] = test: Growth inhibition of human T47D cells assessed as cell growth at 1 uM incubated for 48 hrs by sulforhodamine B assay relative to control; conditions: read-out: Activity
MDA-MB-468 [11] = test: Growth inhibition of human MDA-MB-468 cells assessed as cell growth at 1 uM incubated for 48 hrs by sulforhodamine B assay relative to control; conditions: read-out: Activity
COLO 205 = test: Growth inhibition of human COLO 205 cells assessed as cell growth at 100 uM incubated for 48 hrs by sulforhodamine B assay relative to control; conditions: read-out: Activity; in short: as §1
SW-620 = test: Growth inhibition of human SW-620 cells assessed as cell growth at 100 uM incubated for 48 hrs by sulforhodamine B assay relative to control; conditions: read-out: Activity
OVCAR-4 = test: Growth inhibition of human OVCAR-4 cells assessed as cell growth at 100 uM incubated for 48 hrs by sulforhodamine B assay relative to control; conditions: read-out: Activity
OVCAR-8 = test: Growth inhibition of human OVCAR-8 cells assessed as cell growth at 100 uM incubated for 48 hrs by sulforhodamine B assay relative to control; conditions: read-out: Activity
SK-OV-3 [12] = test: Growth inhibition of human SK-OV-3 cells assessed as cell growth at 100 uM incubated for 48 hrs by sulforhodamine B assay relative to control; conditions: read-out: Activity
T47D [13] = test: Growth inhibition of human T47D cells assessed as cell growth at 100 uM incubated for 48 hrs by sulforhodamine B assay relative to control; conditions: read-out: Activity
MDA-MB-468 [14] = test: Growth inhibition of human MDA-MB-468 cells assessed as cell growth at 100 uM incubated for 48 hrs by sulforhodamine B assay relative to control; conditions: read-out: Activity
NCI-H460 = test: Growth inhibition of human NCI-H460 cells incubated for 48 hrs by sulforhodamine B assay
In short: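 NCI60 panel at the NCI Developmental Therapeutics Program. Only compounds active in the 10 µM screen went to dose-response testing. GI50, the concentration giving 50% of maximal inhibition of proliferation, and TGI, the concentration giving total growth inhibition, were derived from the dose-response curves.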

SNB-19 [15] = test: Growth inhibition of human SNB-19 cells incubated for 48 hrs by sulforhodamine B assay
In short: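 NCI DTP 60-line human tumour panel. Dose-response curves were run only for ligands active in the initial 10 µM screen. GI50 (concentration giving 50% of maximal inhibition of proliferation) and TGI (concentration giving total growth inhibition) were derived from these curves.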

PC-3 [16] = test: Growth inhibition of human PC-3 cells assessed as cell growth at 0.01 uM incubated for 48 hrs by sulforhodamine B assay relative to control; conditions: read-out: Activity
PC-3 [17] = test: Growth inhibition of human PC-3 cells assessed as cell growth at 100 uM incubated for 48 hrs by sulforhodamine B assay relative to control; conditions: read-out: Activity

Row | Compound | growth at 0.01 µM (HOP-92) | growth at 0.01 µM (NCI-H226 [1]) | growth at 0.01 µM (HCT-15 [2]) | growth at 0.01 µM (SNB-19 [3]) | growth at 0.01 µM (U-251) | growth at 0.01 µM (SK-MEL-5 [4]) | growth at 0.01 µM (NCI/ADR-RES) | growth at 0.1 µM (A549) | growth at 0.1 µM (IGROV-1) | growth at 0.1 µM (OVCAR-3) | growth at 0.1 µM (A498) | growth at 1 µM (NCI-H226 [6]) | growth at 1 µM (NCI-H322M) | growth at 1 µM (HCT-15 [7]) | growth at 1 µM (SK-MEL-28) | growth at 1 µM (SK-MEL-5 [8]) | growth at 1 µM (786-0) | growth at 1 µM (CAKI-1) | growth at 1 µM (UO-31) | growth at 1 µM (T47D [10]) | further results
1 | CCc1ccccc1NC(=O)c1sc2nc3c(cc2c1N)C(=O)CCC3 | 87% | 89% | 93% | 91% | 96% | 96% | 102% | 88% | 102% | 100% | 72% | 63% | 40% | 30% | 49% | 11% | 38% | 33% | 50% | 20% | growth at 0.01 µM (SK-OV-3 [5]): 104%; growth at 1 µM (NCI-H522): 34%; growth at 1 µM (SK-OV-3 [9]): 30%; growth at 1 µM (MDA-MB-468 [11]): -4%; growth at 100 µM (COLO 205): -72%; growth at 100 µM (SW-620): 12%; growth at 100 µM (OVCAR-4): 8%; growth at 100 µM (OVCAR-8): 10%; growth at 100 µM (SK-OV-3 [12]): -4%; growth at 100 µM (T47D [13]): -5%; growth at 100 µM (MDA-MB-468 [14]): -8%; GI50 (NCI-H460): 0.345 µM; LC50 (NCI-H460): > 100 µM; TGI (NCI-H460): > 100 µM; GI50 (SNB-19 [15]): 0.763 µM; LC50 (SNB-19 [15]): > 100 µM; TGI (SNB-19 [15]): > 100 µM
2 | Cc1ccc(NC(=O)c2sc3nc4c(cc3c2N)C(=O)CCC4)cc1C | 87% | 90% | 95% | 91% | 98% | 95% | 100% | 98% | 99% | 101% | 78% | 68% | 49% | 32% | 51% | 21% | 40% | 41% | 42% | 23% | growth at 0.01 µM (SK-OV-3 [5]): 103%; growth at 1 µM (NCI-H522): 1%; growth at 1 µM (SK-OV-3 [9]): 29%; growth at 1 µM (MDA-MB-468 [11]): -9%; growth at 100 µM (COLO 205): -56%; growth at 100 µM (SW-620): 18%; growth at 100 µM (OVCAR-4): 18%; growth at 100 µM (OVCAR-8): 11%; growth at 100 µM (SK-OV-3 [12]): 8%; growth at 100 µM (T47D [13]): -13%; growth at 100 µM (MDA-MB-468 [14]): -1%; GI50 (NCI-H460): 0.374 µM; LC50 (NCI-H460): > 100 µM; TGI (NCI-H460): ≥ 100 µM; GI50 (SNB-19 [15]): 0.558 µM; LC50 (SNB-19 [15]): > 100 µM; TGI (SNB-19 [15]): > 100 µM
3 | CCc1cccc(C)c1NC(=O)c1sc2nc3c(cc2c1N)C(=O)CCC3 | 82% | 96% | 93% | 96% | 94% | 92% | 100% | 93% | 104% | 104% | 72% | 67% | 42% | 29% | 48% | 6% | 36% | 31% | 37% | 28% | growth at 0.01 µM (PC-3 [16]): 94%; growth at 1 µM (MDA-MB-468 [11]): -8%; growth at 100 µM (COLO 205): -31%; growth at 100 µM (SW-620): 14%; growth at 100 µM (OVCAR-4): 10%; growth at 100 µM (OVCAR-8): -2%; growth at 100 µM (PC-3 [17]): 18%; growth at 100 µM (T47D [13]): -10%; growth at 100 µM (MDA-MB-468 [14]): -18%; GI50 (NCI-H460): 0.355 µM; LC50 (NCI-H460): > 100 µM; TGI (NCI-H460): 12.6 µM; GI50 (SNB-19 [15]): 0.87 µM; LC50 (SNB-19 [15]): > 100 µM; TGI (SNB-19 [15]): > 100 µM
